Source: ChEMBL document CHEMBL4017446, “Discovery of (2-aminophenyl)methanol as a new molecular chaperone that rescues the localization of P123S mutant pendrin stably expressed in HEK293 cells” (Bioorg Med Chem, 2017)
The source made the active and inactive calls. The calls are words filed in the database; no cut-off is given here.

Columns and labels:
[1] = test system: T1, Pendrin (Homo sapiens), O43511 [P123S]; test: Chaperone activity at recombinant human C-terminal FLAG-tagged pendrin P123S mutant expressed in HEK293 cells assessed as fluorescence intensity ratio of plasma membrane to cytoplasm at 10 mM measured after 12 hrs by DAPI staining based immunofluorescence microscopic method; assay type: cell-based
T1 sequence (whole entry): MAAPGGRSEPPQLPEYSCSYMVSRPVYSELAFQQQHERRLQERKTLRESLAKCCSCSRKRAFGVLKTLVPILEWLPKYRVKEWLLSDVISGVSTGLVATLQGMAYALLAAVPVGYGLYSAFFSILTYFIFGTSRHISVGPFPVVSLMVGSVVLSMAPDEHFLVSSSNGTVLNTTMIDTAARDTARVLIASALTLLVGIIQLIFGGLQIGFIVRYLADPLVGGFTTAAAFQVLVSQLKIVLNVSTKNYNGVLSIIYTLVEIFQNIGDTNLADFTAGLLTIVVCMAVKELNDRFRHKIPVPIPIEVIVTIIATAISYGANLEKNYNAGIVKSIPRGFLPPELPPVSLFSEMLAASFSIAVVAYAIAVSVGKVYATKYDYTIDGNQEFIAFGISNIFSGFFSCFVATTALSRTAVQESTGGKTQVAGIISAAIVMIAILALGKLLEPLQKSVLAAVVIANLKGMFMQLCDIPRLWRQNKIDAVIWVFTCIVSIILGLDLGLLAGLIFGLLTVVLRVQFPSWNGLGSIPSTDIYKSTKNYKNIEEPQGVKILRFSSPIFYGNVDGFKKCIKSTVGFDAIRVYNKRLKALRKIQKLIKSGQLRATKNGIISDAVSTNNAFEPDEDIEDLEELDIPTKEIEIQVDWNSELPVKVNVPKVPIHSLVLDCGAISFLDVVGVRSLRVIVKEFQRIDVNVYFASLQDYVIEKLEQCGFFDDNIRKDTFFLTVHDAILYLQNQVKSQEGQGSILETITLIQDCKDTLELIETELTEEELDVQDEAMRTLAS
Summary of the method: (§1)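 Stable HEK293 line expressing FLAG-tagged P123S pendrin, grown in 10% FBS-RPMI-1640, treated 12 h with compound or vehicle (0.1% DMSO) in 35 mm dishes. Cells were fixed in 4% paraformaldehyde, stained with anti-FLAG primary antibody, Alexa Fluor 546 secondary and DAPI, and imaged by confocal microscopy. Mean intensities of 20 regions ([…]) in plasma membrane and cytoplasm gave the M/C ratio; 6–9 cells averaged.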

HEK293 [2] = test: Cytotoxicity against HEK293 cells harboring pendrin P123S mutant after 72 hrs by MTT assay; assay type: cell-based; details: Homo sapiens, HEK293, 72 h
Summary of the method: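 Stable P123S pendrin HEK293 cells were seeded at 5 × 10^4 cells/well and preincubated 12 h at 37 °C. Cells were then exposed to compound at various concentrations in RPMI-1640 for 72 h. Viability was measured by MTT, and IC50 was taken from semilogarithmic dose-response plots. Triplicate experiments.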

[3] = test system: T1, Pendrin (Homo sapiens), O43511 [P123S]; test: Chaperone activity at recombinant human C-terminal FLAG-tagged pendrin P123S mutant expressed in HEK293 cells assessed as increase in fluorescence intensity ratio of plasma membrane to cytoplasm measured after 12 hrs by DAPI staining based immunofluorescence microscopic method; assay type: cell-based; summary of the method: as §1
[4] = test system: T1, Pendrin (Homo sapiens), O43511 [P123S]; test: (§2) Chaperone activity at recombinant human C-terminal FLAG-tagged pendrin P123S mutant expressed in HEK293 cells assessed as intracellular localization of mutant protein in plasma membrane at 10 mM incubated for 12 hrs followed by compound washout measured after 6 hrs by DAPI staining based immunofluorescence microscopic analysis; assay type: cell-based
Summary of the method: (§3)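 Stable P123S pendrin HEK293 cells (5 × 10^4/well) were exposed to compound or 0.1% DMSO for 12 h, washed with PBS, then kept in fresh medium for 0, 6 or 12 h. They were then anti-FLAG/DAPI immunostained and imaged by confocal microscopy to follow pendrin distribution at the plasma membrane. Triplicate experiments.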

[5] = test system: T1, Pendrin (Homo sapiens), O43511 [P123S]; test: Chaperone activity at recombinant human C-terminal FLAG-tagged pendrin P123S mutant expressed in HEK293 cells assessed as translocation of mutant protein from cytoplasm to plasma membrane at 1 to 10 mM measured after 12 hrs by DAPI staining based immunofluorescence microscopic analysis; assay type: cell-based
Summary of the method: (§4)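 HEK293 cells stably expressing FLAG-tagged P123S pendrin were incubated 12 h with compound or 0.1% DMSO in dishes. WT-pendrin cells given vehicle served as reference. Cells were fixed in paraformaldehyde, blocked in 1% BSA, stained with anti-FLAG/Alexa Fluor 546 secondary plus DAPI, and membrane versus cytoplasmic localization was judged by confocal imaging.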

[6] = test system: T1, Pendrin (Homo sapiens), O43511 [P123S]; test: as §2, with “12” for “6”; assay type: cell-based; summary of the method: as §3
[7] = test system: T1, Pendrin (Homo sapiens), O43511 [P123S]; test: Chaperone activity at recombinant human C-terminal FLAG-tagged pendrin P123S mutant expressed in HEK293 cells assessed as translocation of mutant protein from cytoplasm to plasma membrane at 3 mM measured after 12 hrs by DAPI staining based immunofluorescence microscopic analysis; assay type: cell-based; summary of the method: as §4
[8] = test system: T1, Pendrin (Homo sapiens), O43511 [P123S]; test: Chaperone activity at recombinant human C-terminal FLAG-tagged pendrin P123S mutant expressed in HEK293 cells assessed as increase in localization of protein mutant in plasma membrane at 1 to 30 mM after 12 hrs by DAPI staining based immunofluorescence microscopic analysis; assay type: cell-based
Summary of the method: (§5)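 Stable P123S pendrin HEK293 cells were screened in 96-well plates after 12 h exposure to compound or 0.1% DMSO. WT cells with vehicle served as positive control. Cells were anti-FLAG/DAPI immunostained, and about 100 cells per field across 100 fields were imaged by automated high-content analysis. The read-out was cytoplasmic fluorescence intensity in a 5-pixel band 2–7 pixels inside the cell outline.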

HEK293 [9] = test: Induction of HEK293 cell aggregation measured after 12 hrs by DAPI staining based immunofluorescence microscopic method; details: human, hek293, 12 h
Summary of the method: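 Stable P123S pendrin HEK293 cells were incubated with compound for 12 h in 35 mm dishes, then immunostained with anti-FLAG and DAPI. Cell aggregation was observed under a fluorescence microscope.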

HEK293 [10] = test: Cytotoxicity against HEK293 cells harboring pendrin P123S mutant assessed as decrease in cell viability at 15 mM after 72 hrs by MTT assay; assay type: cell-based; details: human, hek293, 72 h, 15000 µM
[11] = test system: T1, Pendrin (Homo sapiens), O43511 [P123S]; test: Chaperone activity at recombinant human C-terminal FLAG-tagged pendrin P123S mutant expressed in HEK293 cells assessed as translocation of mutant protein from cytoplasm to plasma membrane at 0.1 mM measured after 12 hrs by DAPI staining based immunofluorescence microscopic analysis; assay type: cell-based; summary of the method: as §4
[12] = test system: T1, Pendrin (Homo sapiens), O43511 [P123S]; test: Chaperone activity at recombinant human C-terminal FLAG-tagged pendrin P123S mutant expressed in HEK293 cells assessed as fluorescence intensity ratio of plasma membrane to cytoplasm at 0.1 mM measured after 12 hrs by DAPI staining based immunofluorescence microscopic method; assay type: cell-based; summary of the method: as §1
[13] = test system: T1, Pendrin (Homo sapiens), O43511 [P123S]; test: Chaperone activity at recombinant human C-terminal FLAG-tagged pendrin P123S mutant expressed in HEK293 cells assessed as increase in localization of protein mutant in plasma membrane at 0.03 to 1 mM after 12 hrs by DAPI staining based immunofluorescence microscopic analysis; assay type: cell-based; summary of the method: as §5
[14] = test system: T1, Pendrin (Homo sapiens), O43511 [P123S]; test: as §2, with “0.1” for “10”, “12” for “6”; assay type: cell-based; summary of the method: as §3
[15] = test system: T1, Pendrin (Homo sapiens), O43511 [P123S]; test: as §2, with “0.1” for “10”; assay type: cell-based; summary of the method: as §3
[16] = test system: T1, Pendrin (Homo sapiens), O43511 [P123S]; test: Chaperone activity at recombinant human C-terminal FLAG-tagged pendrin P123S mutant expressed in HEK293 cells assessed as fluorescence intensity ratio of plasma membrane to cytoplasm at 0.3 mM measured after 12 hrs by DAPI staining based immunofluorescence microscopic method; assay type: cell-based; summary of the method: as §1
[17] = test system: T1, Pendrin (Homo sapiens), O43511 [P123S]; test: Potency index, ratio of compound effect to salicylate effect for chaperone activity at recombinant human C-terminal FLAG-tagged pendrin P123S mutant expressed in HEK293 cells assessed as translocation of mutant protein from cytoplasm to plasma membrane; assay type: cell-based

Cc1ccc(O)c(C(=O)O)c1
Ratio [1]: 1.7 | IC50 (HEK293 [2]): 9.8 mM | Activity [3]: Dose-dependent effect | Activity [4]: Active | Activity [5]: Active

O=C(O)c1cc([N+](=O)[O-])ccc1O
Activity [6]: Active | Ratio [1]: 1.3 | Activity [7]: Active | IC50 (HEK293 [2]): 5.3 mM | Activity [3]: Dose-dependent effect | Activity [8]: Active | Activity [4]: Active

O=C(O)Cc1ccccc1O
IC50 (HEK293 [2]): 12.1 mM | Activity [8]: Active

CC(O)CC(=O)O (stereo unspecified)
IC50 (HEK293 [2]): > 15 mM | Activity [8]: Active

O=C(O)c1ccc([N+](=O)[O-])cc1O
IC50 (HEK293 [2]): 12.5 mM | Activity [8]: Active | Activity (HEK293 [9]): Toxic

Nc1cccc(CO)c1
IC50 (HEK293 [2]): > 15 mM | Activity (HEK293 [10]): 46.7%

OCCc1ccccc1O
IC50 (HEK293 [2]): > 15 mM | Activity [8]: Active | Activity (HEK293 [9]): Toxic | Activity (HEK293 [10]): 38.3%

Nc1ccc(CO)cc1
IC50 (HEK293 [2]): 12.7 mM

OB(O)c1ccccc1O
IC50 (HEK293 [2]): > 15 mM | Activity [8]: Active | Activity (HEK293 [9]): Toxic | Activity (HEK293 [10]): 22.3%

Nc1ccccc1CCO
IC50 (HEK293 [2]): > 15 mM | Activity [8]: inactive | Activity (HEK293 [10]): 35.8%

O=C(O)c1c(O)cccc1O
IC50 (HEK293 [2]): 10.6 mM | Activity [8]: inactive

O=C(O)c1cccc(O)c1O [2,3-DIHYDROXYBENZOIC ACID]
IC50 (HEK293 [2]): > 15 mM | Activity [8]: inactive | Activity (HEK293 [10]): 47.4%

Nc1ccccc1C(=O)O [ANTHRANILIC ACID]
IC50 (HEK293 [2]): > 15 mM | Activity [8]: inactive | Activity (HEK293 [10]): 46.9%

CC(=O)Oc1ccccc1C(=O)O [ASPIRIN]
IC50 (HEK293 [2]): 10.2 mM | Activity [8]: inactive

O=C(O)c1cc(O)ccc1O [GENTISIC ACID]
IC50 (HEK293 [2]): > 15 mM | Activity [8]: inactive | Activity (HEK293 [10]): 46.8%

Nc1ccccc1CO [ISATOIC ANHYDRIDE]
Activity [11]: Active | Ratio [12]: 0.9 | Activity [13]: Active | Activity [14]: Active | Activity [3]: Dose-dependent effect | Activity [15]: Active | Ratio [16]: 1.8 | Ratio [17]: 100

O=C(O)CC(=O)O [MALONIC ACID]
IC50 (HEK293 [2]): 9.7 mM

Nc1ccc(O)c(C(=O)O)c1 [MESALAMINE]
IC50 (HEK293 [2]): > 15 mM | Activity [8]: inactive | Activity (HEK293 [10]): 35.5%

O=C(O)c1ccc(O)c(O)c1 [PROTOCATECHUIC ACID]
IC50 (HEK293 [2]): > 15 mM | Activity [8]: inactive | Activity (HEK293 [10]): 37%

OCc1ccccc1O [SALICYL ALCOHOL]
IC50 (HEK293 [2]): > 15 mM | Activity [8]: inactive | Activity (HEK293 [10]): 25.3%

O=C(O)c1ccccc1O [SALICYLIC ACID]
Ratio [1]: 1 | IC50 (HEK293 [2]): > 15 mM | Activity [3]: Dose-dependent effect | Activity [4]: inactive | Activity (HEK293 [10]): 4.2%

O=C(O)c1ccccc1S [THIOSALICYLIC ACID]
IC50 (HEK293 [2]): 12.7 mM | Activity [8]: inactive
